Experimental data from ChEMBL document CHEMBL4371070, “Design, synthesis of novel purin-6-one derivatives as phosphodiesterase 2 (PDE2) inhibitors: The neuroprotective and anxiolytic-like effects” (Bioorg Med Chem Lett, 2019).
Active and inactive are the calls of the source. The calls are words filed in the database; no cut-off is given here.

What was measured:
[1] = target: cGMP-dependent 3',5'-cyclic phosphodiesterase (Homo sapiens, UniProt O00408); assay: Inhibition of PDE2 (unknown origin) using [3H]cAMP or [3H]cGMP as substrate measured after 30 mins by liquid scintillation counting method
Mus musculus [2] = assay: Anxiolytic activity in ICR mouse model of chronic stress-induced cognitive impairment assessed as increase in time spent in open arms at 2 mg/kg, ip measured for 5 mins test period by elevated plus maze test; assay type: functional, organism-based
[3] = target: cGMP-specific 3',5'-cyclic phosphodiesterase (Homo sapiens, UniProt O76074); assay: Inhibition of PDE5 (unknown origin) using [3H]cAMP or [3H]cGMP as substrate measured after 30 mins by liquid scintillation counting method
Phosphodiesterase 1 = Phosphodiesterase 1 (Homo sapiens, UniProt P54750+Q01064+Q14123); assay: Inhibition of PDE1 (unknown origin) using [3H]cAMP or [3H]cGMP as substrate measured after 30 mins by liquid scintillation counting method; assay type: protein assay
[4] = target: High affinity cGMP-specific 3',5'-cyclic phosphodiesterase 9A (Homo sapiens, UniProt O76083); assay: Inhibition of PDE9 (unknown origin) using [3H]cAMP or [3H]cGMP as substrate measured after 30 mins by liquid scintillation counting method
Phosphodiesterase 4 = Phosphodiesterase 4 (Homo sapiens, UniProt P27815+Q08499+Q07343+Q08493); assay: Inhibition of PDE4 (unknown origin) using [3H]cAMP or [3H]cGMP as substrate measured after 30 mins by liquid scintillation counting method; assay type: protein assay
[5] = target: cAMP and cAMP-inhibited cGMP 3',5'-cyclic phosphodiesterase 10A (Homo sapiens, UniProt Q9Y233); assay: Inhibition of PDE10 (unknown origin) using [3H]cAMP or [3H]cGMP as substrate measured after 30 mins by liquid scintillation counting method
Mus musculus [6] = assay: Anxiolytic activity in ICR mouse model of chronic stress-induced cognitive impairment assessed as increase in time spent in open arms at 0.5 mg/kg, ip measured for 5 mins test period by elevated plus maze test; assay type: functional, organism-based
How it was run: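 Chronically stressed mice given the reference drug at 0.5 mg/kg i.p., then tested in the elevated plus-maze for open-arm measures. Mean ± SEM, n = 6, versus vehicle-treated stressed group.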

Mus musculus [7] = species: Mus musculus; assay: Inhibition of PDE2 in mouse HT22 cells assessed as suppression of corticosterone-induced decrease in cGMP level at 1 uM after 24 hrs by ELISA; assay type: cell-based
How it was run: (§1)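 Corticosterone at 100 μM applied to HT-22 cells for 30 min, followed by compound for 24 h. Intracellular cGMP and cAMP levels measured. Mean ± SEM, n = 6; compared with vehicle-treated corticosterone group.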

Mus musculus [8] = species: Mus musculus; assay: Inhibition of PDE2 in mouse HT22 cells assessed as suppression of corticosterone-induced decrease in cAMP level at 1 uM after 24 hrs by ELISA; assay type: cell-based; how it was run: as §1
[9] = AUC (0 to infinity) in ICR mouse at 2 mg/kg, po by LC-MS/MS analysis; assay type: ADME, organism-based; set-up: dose 2 mg/kg, time infinity, route oral; conditions: in vivo
[10] = Tmax in ICR mouse at 2 mg/kg, po by LC-MS/MS analysis; assay type: ADME, organism-based; conditions: in vivo
[11] = Half life in ICR mouse at 2 mg/kg, po by LC-MS/MS analysis; assay type: ADME, organism-based; conditions: in vivo
[12] = Ratio of drug level in ICR mouse brain to plasma at 2 mg/kg, po measured after 0.5 hrs by LC-MS/MS analysis; assay type: ADME, organism-based; conditions: brain and plasma, read-out: BPR
How it was run: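 Oral dose of 2 mg/kg in mice. Brain and plasma drug levels taken at 0.5 h after oral administration, and expressed as brain-to-plasma ratio.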

[13] = Cmax in ICR mouse at 2 mg/kg, po by LC-MS/MS analysis; assay type: ADME, organism-based; set-up: dose 2 mg/kg, route oral; conditions: in vivo
[14] = Toxicity in ICR mouse assessed as effect on locomotory activity at 0.5 to 2 mg/kg, ig administered as single dose via gavage measured for 10 mins; assay type: organism-based; conditions: in vivo, po
How it was run: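 Locomotor activity test in chronically stressed mice; locomotion counts recorded 10 minutes after a single oral treatment. Mean ± SEM, n = 6.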

Sequence of cGMP-dependent 3',5'-cyclic phosphodiesterase (O00408 whole entry): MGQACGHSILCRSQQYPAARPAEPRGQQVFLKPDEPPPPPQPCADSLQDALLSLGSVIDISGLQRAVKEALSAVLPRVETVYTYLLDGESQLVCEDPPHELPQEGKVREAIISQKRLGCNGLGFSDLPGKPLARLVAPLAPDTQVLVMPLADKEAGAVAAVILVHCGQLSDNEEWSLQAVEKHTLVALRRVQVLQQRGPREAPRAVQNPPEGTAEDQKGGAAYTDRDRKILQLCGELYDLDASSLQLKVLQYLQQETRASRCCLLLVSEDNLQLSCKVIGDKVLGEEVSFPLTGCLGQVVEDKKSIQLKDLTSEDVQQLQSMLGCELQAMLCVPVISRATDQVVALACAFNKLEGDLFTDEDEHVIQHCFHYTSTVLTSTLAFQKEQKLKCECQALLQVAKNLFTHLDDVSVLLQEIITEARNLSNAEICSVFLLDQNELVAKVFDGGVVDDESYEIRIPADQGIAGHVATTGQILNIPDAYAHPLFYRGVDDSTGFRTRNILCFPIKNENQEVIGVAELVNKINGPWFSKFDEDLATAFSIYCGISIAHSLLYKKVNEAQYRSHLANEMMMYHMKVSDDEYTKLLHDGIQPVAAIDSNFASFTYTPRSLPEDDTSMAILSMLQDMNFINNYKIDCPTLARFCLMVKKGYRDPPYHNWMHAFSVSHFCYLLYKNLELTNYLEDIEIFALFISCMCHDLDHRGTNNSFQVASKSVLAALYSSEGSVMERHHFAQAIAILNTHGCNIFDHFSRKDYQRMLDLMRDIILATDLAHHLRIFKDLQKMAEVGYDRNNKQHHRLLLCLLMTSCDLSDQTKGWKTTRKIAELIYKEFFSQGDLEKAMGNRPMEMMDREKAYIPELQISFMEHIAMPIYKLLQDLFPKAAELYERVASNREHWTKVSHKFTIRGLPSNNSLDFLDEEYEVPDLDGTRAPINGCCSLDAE
Sequence of High affinity cGMP-specific 3',5'-cyclic phosphodiesterase 9A (O76083 whole entry): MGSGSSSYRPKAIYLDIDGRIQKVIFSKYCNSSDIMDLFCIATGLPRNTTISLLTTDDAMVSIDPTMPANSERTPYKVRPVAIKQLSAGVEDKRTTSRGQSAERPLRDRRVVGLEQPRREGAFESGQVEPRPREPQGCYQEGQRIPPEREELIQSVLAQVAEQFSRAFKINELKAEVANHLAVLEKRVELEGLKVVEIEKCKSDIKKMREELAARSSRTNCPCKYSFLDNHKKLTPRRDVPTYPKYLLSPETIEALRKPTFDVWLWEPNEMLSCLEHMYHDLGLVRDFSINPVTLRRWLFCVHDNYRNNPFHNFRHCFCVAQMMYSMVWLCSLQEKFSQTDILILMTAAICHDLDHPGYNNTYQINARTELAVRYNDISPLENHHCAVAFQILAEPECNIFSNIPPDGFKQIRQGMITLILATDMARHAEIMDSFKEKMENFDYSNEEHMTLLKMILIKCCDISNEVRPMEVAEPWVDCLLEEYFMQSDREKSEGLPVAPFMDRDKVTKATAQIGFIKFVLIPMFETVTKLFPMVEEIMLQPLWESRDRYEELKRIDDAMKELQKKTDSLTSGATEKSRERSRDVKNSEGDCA
Sequence of cAMP and cAMP-inhibited cGMP 3',5'-cyclic phosphodiesterase 10A (Q9Y233 whole entry): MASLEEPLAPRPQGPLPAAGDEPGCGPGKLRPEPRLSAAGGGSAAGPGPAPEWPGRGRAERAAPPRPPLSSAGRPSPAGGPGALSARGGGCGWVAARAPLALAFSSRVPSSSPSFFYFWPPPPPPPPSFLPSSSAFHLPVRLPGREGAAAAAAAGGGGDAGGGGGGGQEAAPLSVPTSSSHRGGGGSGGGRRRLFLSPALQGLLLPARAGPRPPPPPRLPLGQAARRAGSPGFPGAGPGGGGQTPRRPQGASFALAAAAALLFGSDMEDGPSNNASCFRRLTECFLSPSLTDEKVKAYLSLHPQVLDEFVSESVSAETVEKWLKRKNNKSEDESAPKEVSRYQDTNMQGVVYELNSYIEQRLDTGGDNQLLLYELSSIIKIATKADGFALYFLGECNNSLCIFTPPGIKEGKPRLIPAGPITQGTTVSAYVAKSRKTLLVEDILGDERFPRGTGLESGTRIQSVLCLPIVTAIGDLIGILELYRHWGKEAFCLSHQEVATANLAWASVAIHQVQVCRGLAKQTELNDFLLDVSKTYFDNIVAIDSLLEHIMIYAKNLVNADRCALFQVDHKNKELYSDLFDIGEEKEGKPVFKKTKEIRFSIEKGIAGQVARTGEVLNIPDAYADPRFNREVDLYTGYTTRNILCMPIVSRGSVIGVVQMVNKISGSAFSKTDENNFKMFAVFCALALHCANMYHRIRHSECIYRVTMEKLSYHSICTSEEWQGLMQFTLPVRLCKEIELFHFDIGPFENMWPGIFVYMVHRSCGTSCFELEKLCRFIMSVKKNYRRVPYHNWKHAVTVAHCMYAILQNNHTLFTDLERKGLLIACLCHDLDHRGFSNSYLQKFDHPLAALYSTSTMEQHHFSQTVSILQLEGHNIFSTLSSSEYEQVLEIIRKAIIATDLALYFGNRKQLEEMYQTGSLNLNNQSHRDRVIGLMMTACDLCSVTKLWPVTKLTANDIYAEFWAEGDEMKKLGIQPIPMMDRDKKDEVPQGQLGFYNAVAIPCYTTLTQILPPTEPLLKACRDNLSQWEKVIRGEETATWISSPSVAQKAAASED

SMILES	IC50 [1] [µM]	further results
CCCCCCCCn1cnc2c(=O)[nH]c(Cc3ccccc3)nc21	4.28	–
O=c1[nH]c(Cc2ccc(OCc3ccccc3)cc2)nc2c1ncn2CCc1ccccc1	5.8	–
CC(c1cccc2ccccc12)N1C=NC2C(=O)NC(Cc3ccccc3)=NC21 (stereo unspecified)	0.57	–
CN1C(=O)CN=C(c2ccccc2)c2cc(Cl)ccc21	–	Activity (Mus musculus [2]): Active
CCCCC(CC)Cn1cnc2c(=O)[nH]c(Cc3ccc(OCc4ccccc4)cc3)nc21 (stereo unspecified)	0.072	IC50 [3]: > 500 µM; IC50 (Phosphodiesterase 1): > 500 µM; IC50 [4]: 13.9 µM; IC50 (Phosphodiesterase 4): > 500 µM; IC50 [5]: > 500 µM
COc1cccc(CCn2cnc3c(=O)[nH]c(Cc4ccccc4)nc32)c1	11	–
O=c1[nH]c(Cc2ccccc2)nc2c1ncn2CCc1cccs1	17	–
COc1ccc(CCn2cnc3c(=O)[nH]c(Cc4ccccc4)nc32)cc1OC	40.3	–
CCCCCCn1cnc2c(=O)[nH]c(Cc3ccc(OCc4ccccc4)cc3)nc21	3.91	–
CCCCn1cnc2c(=O)[nH]c(Cc3ccc(OCc4ccccc4)cc3)nc21	5.46	–
CCCCn1cnc2c(=O)[nH]c(Cc3ccccc3)nc21	4.32	–
CCCCC(CC)Cn1cnc2c(=O)[nH]c(Cc3ccccc3)nc21 (stereo unspecified)	1.24	–
O=c1[nH]c(Cc2ccccc2)nc2c1ncn2CCc1ccccc1	7.27	–
O=c1[nH]c(Cc2ccccc2)nc2c1ncn2CCc1c[nH]c2ccccc12	> 50	–
CCCCn1cnc2c(=O)[nH]c(Cc3ccc(OC)cc3)nc21	1.94	–
CCCCCCCCn1cnc2c(=O)[nH]c(Cc3ccc(OCc4ccccc4)cc3)nc21	2.63	–
CC(CCc1ccccc1)n1cnc2c(=O)[nH]c(Cc3ccccc3)nc21 (stereo unspecified)	0.31	–
O=c1[nH]c(Cc2ccccc2)nc2c1ncn2Cc1ccc2ccccc2c1	3.99	–
COc1ccc(Cc2nc(O)c3c(C)nc([C@@H](CCCc4ccccc4)[C@@H](C)O)n3n2)cc1OC	–	Activity (Mus musculus [6]): inactive; inhibition (Mus musculus [7]): Active; inhibition (Mus musculus [8]): Active
CCCCCCn1cnc2c(=O)[nH]c(Cc3ccc(OC)cc3)nc21	3.79	–
CCCCC(CC)Cn1cnc2c(=O)[nH]c(Cc3ccc(OC)cc3)nc21 (stereo unspecified)	0.081	AUC(0-inf) [9]: 646 ng·h/mL; IC50 [3]: > 500 µM; Tmax [10]: 31.8 min; IC50 (Phosphodiesterase 1): > 500 µM; IC50 [4]: 32.3 µM; half-life [11]: 84 min; Kp at 0.5 h [12]: 0.56; IC50 (Phosphodiesterase 4): > 500 µM; Cmax [13]: 511 ng/mL; Activity [14]: Non-Toxic; IC50 [5]: > 500 µM
CCCCCCn1cnc2c(=O)[nH]c(Cc3ccccc3)nc21	5.94	–
COc1ccc(CCn2cnc3c(=O)[nH]c(Cc4ccc(OCc5ccccc5)cc4)nc32)cc1OC	> 50	–
